Experimental data pooled from the literature.
Protocols differ between the studies behind these lines.

N=c1c2c(-c3ccccc3)c(-c3ccccc3)n(Cc3ccccc3)c2ncn1[C@H]1CC[C@H](O)CC1
Vd (male cynomolgus monkey, plasma; intravenous, 0.5 mg/kg, single dose): 1.5 L/kg

Cc1ccccc1C(=O)NN=Cc1ccc(O)c(Br)c1
Tmax (mouse, plasma; intraperitoneal, 0.8 mg/kg): 30 min

c1cc([C@H]2CC[C@]3(CC2)OO[C@]2(O3)C3CC4CC(C3)CC2C4)ccc1OCCN1CCOCC1
Cmax (human, plasma; oral, 400 mg, patients): 732 ng/mL

C[C@]12CC[C@H](O)CC1=CC[C@@H]1[C@@H]2CC[C@]2(C)C(n3cnc4ccccc43)=CC[C@@H]12.Cl
Tmax (mouse, plasma; oral, 10 mg/kg): 25.2 min

C/N=c1\nc(-c2ccccc2)n(-c2ccccc2)s1
efflux ratio (Caco-2; 20 µM, 95 min): 0.962

CC(=C/C=C/C(C)=C/C(=O)O)/C=C1\CCCc2ccccc21
Cmax (human, plasma; oral, 10 mg, single dose, fasted, healthy volunteers): 55.9 ng/mL

N=C(N)NCCC[C@@H](NC(=O)[C@@H](N)Cc1ccccc1)C(=O)N[C@@H](Cc1ccccc1)C(=O)N[C@@H](CCCCN)C(N)=O
Cmax (human, plasma; subcutaneous, 15 mg, patients): 886 ng/mL

CC[C@H](C)[C@H](NC(=O)[C@H](CC(C)C)NC(=O)[C@H](Cc1c[nH]c2ccccc12)NC(=O)[C@H](CCC(N)=O)NC(=O)[C@@H](NC(=O)[C@H](Cc1ccccc1)NC(=O)[C@H](C)NC(=O)[C@H](CCCCNC(=O)COCCOCCNC(=O)COCCOCCNC(=O)CC[C@H](NC(=O)CCCCCCCCCCCCCCCCCCC(=O)O)C(=O)O)NC(=O)[C@H](CCC(N)=O)NC(=O)[C@H](C)NC(=O)[C@@H](NC(=O)[C@H](CCCCN)NC(=O)[C@H](CC(=O)O)NC(=O)[C@H](CC(C)C)NC(=O)C(C)(C)NC(=O)[C@@H](NC(=O)[C@H](CO)NC(=O)[C@H](Cc1ccc(O)cc1)NC(=O)[C@H](CC(=O)O)NC(=O)[C@H](CO)NC(=O)[C@@H](NC(=O)[C@H](Cc1ccccc1)NC(=O)[C@@H](NC(=O)CNC(=O)[C@H](CCC(=O)O)NC(=O)C(C)(C)NC(=O)[C@@H](N)Cc1ccc(O)cc1)[C@@H](C)O)[C@@H](C)O)[C@@H](C)CC)[C@@H](C)CC)C(C)C)C(=O)N[C@@H](C)C(=O)NCC(=O)NCC(=O)N1CCC[C@H]1C(=O)N[C@@H](CO)C(=O)N[C@@H](CO)C(=O)NCC(=O)N[C@@H](C)C(=O)N1CCC[C@H]1C(=O)N1CCC[C@H]1C(=O)N1CCC[C@H]1C(=O)N[C@@H](CO)C(N)=O
Cmax (human, plasma; subcutaneous, 5 mg, patients): 379 ng/mL
